High-throughput results from PubChem BioAssay.
FXN GAA850 act = frataxin GAA850 promoter activation | AID 540364 | HEK293 lucGAA850 FXN promoter luciferase reporter, 24 h; percent of 10 µM SAHA response | actives 0.56% (n = 360,000) | activation, % at 6 µM;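 active = activation above the average of all compounds screened plus 3 SD, cutoff fixed separately per campaign, cut at about 7.5% in these data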;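 also: 0% = DMSO wells and 100% = 10 µM SAHA wells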
SENP1 FRET inh = SENP1 (human) catalytic domain inhibition; Q9P0U3; recombinant SENP1 catalytic domain, CyPet-SUMO1-YPet FRET cleavage; inhibition, % at 10 µM; actives 0.21% (n = 360,000); AID 624204;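 active = inhibition at least 30% at 10 µM, raw YFP signal under a set limit, fluorescence ratio 0.5 to 1.5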;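 also: 0% = enzyme with DMSO and 100% = no enzyme wells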
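Test system: recombinant human SENP1 catalytic domain, His6-tagged / Medium: pH 8 Tris buffer with EDTA, NaCl, BME, BSA, NP40, catalase / Also added: SUMO1 FRET substrate flanked by Cypet and Ypet, 25 nM / Times: 50 min reaction at room temperature / Signal: FRET, CFP and YFP emission / Control set: no-enzyme low control and enzyme-plus-DMSO high control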
HDAC3 inh = inhibitors of human histone deacetylase 3. AID 2718. inhibition, % at 8.3 µM. O15379. recombinant HDAC3, fluorogenic peptide/trypsin coupled, fluorescence. actives 0.15% (n = 320,000); in the data active = inhibition above about 26%, passing the limit was not always enough; inconclusive = no clear call, values can overlap the other calls
Target sequence (O15379 whole entry, looked up): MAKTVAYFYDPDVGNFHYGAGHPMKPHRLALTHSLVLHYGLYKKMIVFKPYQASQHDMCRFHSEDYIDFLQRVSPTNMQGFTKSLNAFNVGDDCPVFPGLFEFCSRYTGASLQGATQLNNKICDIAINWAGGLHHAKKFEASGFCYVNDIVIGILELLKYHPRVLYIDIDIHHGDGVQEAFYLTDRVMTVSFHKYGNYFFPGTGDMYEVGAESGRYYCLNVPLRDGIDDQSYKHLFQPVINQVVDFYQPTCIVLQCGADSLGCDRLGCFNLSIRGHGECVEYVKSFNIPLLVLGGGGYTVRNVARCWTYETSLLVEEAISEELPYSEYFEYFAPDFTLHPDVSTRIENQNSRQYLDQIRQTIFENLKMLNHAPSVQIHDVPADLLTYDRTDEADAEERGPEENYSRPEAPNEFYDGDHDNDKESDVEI
M18AAP inhibitor = blocks P. falciparum M18 aspartyl aminopeptidase; recombinant PfM18AAP, H-Glu-NHMec fluorogenic cleavage; inhibition, % at 7.35 µM; actives 1.2% (n = 290,000);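 active = inhibition above the campaign mean inhibition over all tested compounds plus 3 SD, cut at about 28% in these data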;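 also: 0% = plate median of test compound wells and 100% = 2 mM ZnCl2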
Fh CTSL1 inh = counter-screen for PFM18AAP inhibitors: inhibitors of F. hepatica cathepsin L1; recombinant F. hepatica cathepsin L1, Z-Leu-Arg-MCA fluorescence; inhibition, % at 5.96 µM; actives 0.49% (n = 300,000); AID 1906;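 active = inhibition above the mean of all tested compounds plus 3 SD, set per screening campaign, cut at about 17% in these data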;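 also: 0% = plate median of test compound wells and 100% = 1 µM Z-Phe-Ala-diazomethylketone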
AHR act = activators of human aryl hydrocarbon receptor; AHR-responsive luciferase reporter cells, luminescence; activation, % at 5 µM; AID 2796; actives 2.5% (n = 320,000); P35869; in the data active = activation above about 47%;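 also: 0% = vehicle wells and 100% = reference agonist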
Numbers without * were called inactive; ? = inconclusive; . = no result shown. A selection: hits, their analogues and other compounds. The true share with any hit is near 4.2%.

SMILES	FXN GAA850 act	SENP1 FRET inh	HDAC3 inh	M18AAP inhibitor	Fh CTSL1 inh	AHR act
COc1cccc(CNC(=O)[C@@H]2CCCN2C(=O)[C@H]2CCCCN2C(=O)c2ccccc2)c1	.	3	.	.	.	.
O=C(c1ccco1)N1c2ccccc2Sc2ccccc21	-1	1	2	-6	2	1
C[C@@H]1CCCCO[C@H](CN(C)C(=O)c2ccccc2)[C@@H](C)CN([C@H](C)CO)C(=O)c2cc(NC(=O)c3ccncc3)ccc2O1	-2	2	.	.	.	.
Cc1cccc(-c2cccc(NC(=O)C3CCCN(C(=O)c4csc(C)n4)C3)c2)c1 (stereo unspecified)	-6	2	12	-2	-3	10
COc1ccc(CN2C(=O)CSCC2(C)C(=O)Nc2c(C)cccc2C)cc1 (stereo unspecified)	.	4	.	.	.	.
CCC(C)Sc1nc2c(cnn2-c2ccccc2)c(=O)[nH]1 (stereo unspecified)	2	1	-4	-21	8	66*
COc1ccc(OC)c(/C=C/c2nc3ccccc3[nH]c2=O)c1	3	-26	0	5	2	60*
Oc1oc(-c2ccccc2Br)nc1C=Nc1ccc(Br)cn1	0	-67	-4	0	63*	12
CCCOc1ccc(-c2c(C(=O)N/N=C(\C)c3cccnc3)nnn2-c2nonc2N)cc1	2	3	-9	-13	1	56*
CCC(=O)N1c2ccc(C)cc2C2=NNC(=S)NC21O (stereo unspecified)	0	10	-5	17	0	62*
O=C(NCCN1CCOCC1)c1ccncc1	0	1	-1	0	2	-1
COc1ccc(-c2csc(NCc3ccco3)n2)cc1C	7	-1	8	20	2	3
Cc1ccc(NC(=O)c2sc3nc4c(c(-c5ccco5)c3c2N)CCC4)cc1	1	-19	-4	4	5	60*
COc1ccc(/C(=N/Nc2ncnc3ccccc23)C(=O)O)cc1	6	4	2	12	4	73*
CCCCn1c(/N=C/c2c[nH]c3ccccc23)nc2ccccc21	-3	-9	31*	-8	2	14
CN(C)CCCn1c(=S)[nH]c2ccccc2c1=O	2	3	-7	-15	0	0
O=C(NCC(c1ccco1)N1CCCC1)c1ccccc1Sc1ccc(C(F)(F)F)cc1[N+](=O)[O-] (stereo unspecified)	-2	-3	3	.	20*	15
CCc1ccc(Nc2n[n+](-c3ccccc3)c(-c3ccc(SC)cc3)s2)cc1	1	3	12	3	-1	24
COc1ccc(OC)c(/C=C/C(=O)c2ccc(Cl)cc2)c1	3	9	7	3	-1	-2
c1ccc(-c2nc(-c3cccnc3)n[nH]2)cc1	.	.	-2	1	-2	65*
CCCC(=O)N1CCC1(C)C(=O)NS(=O)(=O)c1cc2c(cc1C)CCCS2(=O)=O (stereo unspecified)	-2	2	.	.	.	.
COCCn1c(SCC(=O)c2ccc3c(c2)OCCO3)nnc1C(C)C	1	1	?	1	18*	5
CCCCNC(=S)N/N=C/c1ccc(C)s1	-1	-1	7	9	4	75*
CCO[C@@H]1OC(C(=O)O)=C[C@H](c2ccc(Br)cc2)[C@H]1CCCO	0	4	41*	-11	0	-3
CCOc1ccccc1N(C)S(=O)(=O)c1ccc2c(c1)N(C(C)=O)CCO2	0	0	-48	-4	-3	10
SMILES	FXN GAA850 act	SENP1 FRET inh	HDAC3 inh	M18AAP inhibitor	Fh CTSL1 inh	AHR act
CN1CCc2c(sc(/N=C/c3cccs3)c2C(N)=O)C1	-1	-22	-15	9	3	70*
CCOc1ccccc1NC(=O)c1cc(SC)ccc1Cl	-2	-1	-1	-8	5	72*
CCc1ccc2c(c1)C1(NN=C(c3ccc(C)cc3)S1)C(=O)N2 (stereo unspecified)	2	-21	4	6	0	55*
O=c1oc2ccc(Cl)cc2nc1/C=C(\O)c1cccs1	7	5	3	7	3	13
CC(NC(=O)c1cccc(S(=O)(=O)N2CCN(Cc3ccccc3)CC2)c1)c1ccc(Cl)cc1 (stereo unspecified)	0	1	.	.	.	.
COc1cc([N+](=O)[O-])ccc1NC(=S)NNC(=O)c1ccc2c(c1)OCO2	-1	1	13	8	3	39
COc1ccc(-c2c(C(=O)O)c(-c3ccccc3)cn2C)cc1	1	1	1	.	-9	2
Oc1ccccc1C(=S)N1CCN(c2cccc(Cl)c2)CC1	1	0	-2	30*	-1	2
C[C@H]1CN([C@@H](C)CO)C(=O)CCCn2cc(nn2)CO[C@@H]1CN(C)C(=O)Nc1ccc(C(F)(F)F)cc1	0	2	.	.	.	.
Cc1ccccc1NC(=O)NNC(=O)c1ccc2ccccc2c1	1	0	7	15	.	.
Cc1ccc(NCC(=O)N/N=C\c2ccc[nH]2)cc1	-1	1	11	4	-1	62*
CC1CCOC(c2coc3ccccc3c2=O)O1 (stereo unspecified)	3	-2	0	-1	0	6
COc1cccc(-c2cc(CNC(=O)[C@H]3O[C@@H](n4ccc(N)nc4=O)[C@H](O)[C@@H]3O)no2)c1	.	3	.	.	.	.
COc1ccc(Br)cc1CN(C)C(=O)CNC(=O)c1ccc2ccccc2c1	0	1	15	5	2	8
N#CC(c1ccccc1)c1ccc([N+](=O)[O-])cc1 (stereo unspecified)	.	1	.	.	.	.
Cn1c2ccc(Cl)cc2c2nc3ccccc3nc21	7	-32	6	3	4	56*
CCOC(=O)Nc1ccc2nc(-c3cscn3)[nH]c2c1	-1	-1	.	.	.	.
COc1ccc2nc(NC(=O)c3ccco3)sc2c1	-2	1	5	8	2	-6
CC(C)(C)/C(O)=C/c1nc2ccccc2[nH]c1=O	2	-69	3	-1	-3	20
CC(=O)Nc1ccccc1NS(=O)(=O)c1cccc([N+](=O)[O-])c1	2	-2	4	1	19*	-1
CCCCC(=O)Nc1nc(C)c(-c2csc(Nc3ccccc3OC)n2)s1	-2	-1	4	0	0	77*
COc1ccc2c3n([n+]([O-])c2c1)CCN=C3c1ccc(Cl)cc1	4	-2	0	.	0	26
COc1ccc(S(=O)(=O)Nc2ccc3c(c2)C(=O)N([C@H](C)CO)C[C@H](C)[C@@H](CN(C)C(=O)NC2CCCCC2)O3)cc1	-1	1	-3	.	.	-2
CCC(C)[C@H](N)c1nnc(SCC(=O)Nc2ccc(C)cc2C)o1 (stereo partly specified)	0	1	-2	6	32*	10
O=C(/C=C/c1ccc([N+](=O)[O-])cc1)N(c1ccccn1)C1CCCCC1	-1	5	5	43*	3	3
O=C(CNc1ccc2c(c1)OCO2)N/N=C\c1ccccc1Cl	2	-15	10	19	-1	81*
Cc1sc2nc(-c3cccnc3)[nH]c(=O)c2c1-c1ccccc1	1	-2	-15	14	2	63*
O=C(CN(Cc1ccc(F)cc1)C(=O)CNS(=O)(=O)c1ccccc1)NCc1ccco1	0	3	0	-13	6	2
